This note sets out measurements from PMC3487391 (Journal of medicinal chemistry, 2011).

The target in one data set is T1, G9a (Homo sapiens, UniProt Q96KQ7).
T1 sequence (Q96KQ7 1-1210): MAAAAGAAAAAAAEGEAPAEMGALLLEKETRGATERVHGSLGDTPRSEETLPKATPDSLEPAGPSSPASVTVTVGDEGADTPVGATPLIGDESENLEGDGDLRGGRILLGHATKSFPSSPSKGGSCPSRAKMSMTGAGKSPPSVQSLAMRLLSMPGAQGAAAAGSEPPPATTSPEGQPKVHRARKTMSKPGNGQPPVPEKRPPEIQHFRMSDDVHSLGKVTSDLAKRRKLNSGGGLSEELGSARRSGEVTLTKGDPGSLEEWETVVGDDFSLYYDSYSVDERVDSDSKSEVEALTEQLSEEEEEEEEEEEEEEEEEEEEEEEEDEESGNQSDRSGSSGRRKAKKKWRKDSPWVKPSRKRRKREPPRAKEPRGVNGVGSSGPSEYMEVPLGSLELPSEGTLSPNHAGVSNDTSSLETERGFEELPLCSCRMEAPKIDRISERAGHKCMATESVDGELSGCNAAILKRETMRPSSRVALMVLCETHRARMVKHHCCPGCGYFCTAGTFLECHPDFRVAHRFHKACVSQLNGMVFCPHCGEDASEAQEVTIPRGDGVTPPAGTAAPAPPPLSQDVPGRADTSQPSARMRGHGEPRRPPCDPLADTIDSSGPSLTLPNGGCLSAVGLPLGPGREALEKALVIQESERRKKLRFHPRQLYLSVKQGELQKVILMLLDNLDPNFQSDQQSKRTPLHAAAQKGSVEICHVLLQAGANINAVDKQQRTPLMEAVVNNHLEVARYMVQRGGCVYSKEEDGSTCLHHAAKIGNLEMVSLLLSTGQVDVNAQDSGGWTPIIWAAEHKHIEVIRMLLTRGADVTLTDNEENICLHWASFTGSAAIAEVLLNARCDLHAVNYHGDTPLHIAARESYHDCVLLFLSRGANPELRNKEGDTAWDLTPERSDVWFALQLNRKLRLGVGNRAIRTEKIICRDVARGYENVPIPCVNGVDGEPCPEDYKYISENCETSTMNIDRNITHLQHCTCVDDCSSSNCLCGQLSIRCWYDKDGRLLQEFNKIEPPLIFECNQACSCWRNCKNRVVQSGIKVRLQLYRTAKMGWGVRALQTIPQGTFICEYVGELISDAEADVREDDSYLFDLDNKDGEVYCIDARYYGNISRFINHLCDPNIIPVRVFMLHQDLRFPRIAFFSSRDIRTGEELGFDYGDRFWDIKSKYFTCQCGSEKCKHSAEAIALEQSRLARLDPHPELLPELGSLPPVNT
Nature of the data set: In vitro methylation fluorograph, G9a with H3 as substrate. The data set is classed as biochemical. As to conditions: compound at 100 μM. In outline: (§1)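 Recombinant enzyme (0.1–0.2 μM) and substrate (0.5–1.5 μM) are incubated with [methyl-³H]AdoMet (85 Ci/mmol) in PBS pH 7.4. Test compound is present at 100 μM. Reactions run 90 min at 30 °C, are resolved by SDS/PAGE and transferred to PVDF. The membrane is sprayed with Enhance and exposed to film overnight. Substrate bands are located by Ponceau S, excised and counted (dpm) for graphic depiction.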

For the next data set, the target named is PRMT3 (Homo sapiens, UniProt O60678). Nature of the data set: In vitro methylation fluorograph, PRMT3 with NPL3 and rpS2 as substrates. The data set is classed as biochemical. The settings on record: compound at 100 μM. In outline: as §1
Data set [1] addresses T2, CARM1 (Homo sapiens, UniProt Q86X55).
T2 sequence (Q86X55 1-608): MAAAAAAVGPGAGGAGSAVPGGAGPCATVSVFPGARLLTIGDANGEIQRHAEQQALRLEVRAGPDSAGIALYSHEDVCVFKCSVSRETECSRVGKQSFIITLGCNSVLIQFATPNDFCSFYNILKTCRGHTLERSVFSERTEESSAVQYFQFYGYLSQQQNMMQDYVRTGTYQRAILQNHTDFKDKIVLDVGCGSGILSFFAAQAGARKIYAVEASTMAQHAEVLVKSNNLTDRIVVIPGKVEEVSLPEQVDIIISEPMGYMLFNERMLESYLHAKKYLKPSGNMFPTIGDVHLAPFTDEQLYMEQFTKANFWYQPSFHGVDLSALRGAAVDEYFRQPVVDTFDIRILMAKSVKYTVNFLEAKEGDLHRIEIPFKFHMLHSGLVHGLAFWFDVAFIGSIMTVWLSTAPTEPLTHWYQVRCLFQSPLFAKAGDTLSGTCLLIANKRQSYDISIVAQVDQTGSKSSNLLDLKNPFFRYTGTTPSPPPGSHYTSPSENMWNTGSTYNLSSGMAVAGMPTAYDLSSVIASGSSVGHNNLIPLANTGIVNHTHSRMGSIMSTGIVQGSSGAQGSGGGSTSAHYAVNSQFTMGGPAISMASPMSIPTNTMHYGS
The data set is classed as biochemical. The settings on record: compound at 100 μM; substrates PABP1, CA150, SmB, histone H3. In outline: as §1

Data set [2] concerns the target T2, CARM1. Put plainly: In vitro methylation assay, CARM1 with PABP1 as substrate. The data set is classed as biochemical. As to conditions: for effect against PABP1 methylation by CARM1 (fluorograph): compound at 20 μM.
The next data set has as its target T3, Suv39H1 (Homo sapiens, UniProt O43463).
T3 sequence (O43463 1-412): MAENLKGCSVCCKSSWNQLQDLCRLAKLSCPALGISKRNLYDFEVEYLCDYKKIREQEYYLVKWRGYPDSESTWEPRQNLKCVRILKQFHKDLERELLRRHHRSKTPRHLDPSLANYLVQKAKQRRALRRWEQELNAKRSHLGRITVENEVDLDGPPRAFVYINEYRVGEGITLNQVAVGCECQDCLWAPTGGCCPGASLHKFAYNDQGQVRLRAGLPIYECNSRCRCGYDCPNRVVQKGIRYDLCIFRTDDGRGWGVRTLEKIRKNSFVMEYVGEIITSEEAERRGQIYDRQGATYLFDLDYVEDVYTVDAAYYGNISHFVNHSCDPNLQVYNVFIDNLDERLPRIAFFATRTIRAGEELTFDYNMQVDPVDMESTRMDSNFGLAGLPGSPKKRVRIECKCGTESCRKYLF
Put plainly: In vitro methylation fluorograph, Suv39H1 with H3 as substrate. As to conditions: compound at 100 μM. The data set is classed as biochemical. In outline: as §1

The target in the next data set is DOTL1 (Homo sapiens, UniProt Q8TEK3). Nature of the data set: In vitro methylation fluorograph, DOTL1 with nucleosome as substrate. The data set is classed as biochemical. As to conditions: compound at 100 μM. In outline: as §1
A further data set concerns the target T4, SET7 (Homo sapiens, UniProt Q8WTS6).
T4 sequence (Q8WTS6 1-366): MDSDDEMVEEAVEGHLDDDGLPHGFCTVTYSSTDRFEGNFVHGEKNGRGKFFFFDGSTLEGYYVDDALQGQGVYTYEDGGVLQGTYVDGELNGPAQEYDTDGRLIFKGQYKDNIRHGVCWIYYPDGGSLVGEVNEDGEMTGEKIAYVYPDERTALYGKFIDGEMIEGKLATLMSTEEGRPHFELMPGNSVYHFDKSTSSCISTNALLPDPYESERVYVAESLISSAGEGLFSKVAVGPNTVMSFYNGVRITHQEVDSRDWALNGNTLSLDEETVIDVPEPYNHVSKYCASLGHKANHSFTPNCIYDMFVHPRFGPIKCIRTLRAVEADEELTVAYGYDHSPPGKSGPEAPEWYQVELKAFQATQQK
Nature of the data set: In vitro methylation assay, SET7 with histone H3 as substrate. The data set is classed as biochemical. The settings on record: compound at 100 μM.

For the next data set, the system named is LNCaP cells. Put plainly: Cell viability by Cell Titer-Glo. The data set is classed as cell-based. As to conditions: at concentrations that impacted the luciferase assay. In outline:
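LNCaP cells are grown in phenol-red-free RPMI1640 with 10% charcoal-stripped FCS and transfected with PSA(ARE)-LUC and CMV-Renilla. After 12 h they are treated with 20 nM DHT plus increasing concentrations of test compound. After 42–44 h, cells are washed twice with PBS and harvested, and 1/6 of them is assayed with CellTiter-Glo luminescent reagent for ATP-based viability.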
In general terms: In ATP-based viability assays light output follows the ATP content of the culture.

Data set [3] deals with Flag-PABP1 methylation in HEK293 cells. Nature of the data set: Tetracycline-inducible Flag-PABP1 methylation reporter system in HEK293 cells. The data set is classed as cell-based, human. The settings on record: tetracycline-induced Flag-PABP1, methyl-specific PABP1 antibody. In outline: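 HEK293 cells engineered with a tetracycline-controlled TetR repressor carry tetO-regulated Flag-PABP1. Tetracycline is added with test compound to induce Flag-PABP1. Lysates are resolved by SDS-PAGE, where Flag-PABP1 migrates slower than endogenous PABP1. Its methylation is detected by immunoblot with an in-house methyl-specific PABP1 antibody.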

For another data set, the target named is PRMT5 (Homo sapiens, UniProt O14744). Nature of the data set: In vitro methylation fluorograph, PRMT5 with histone H4 as substrate. The data set is classed as biochemical. As to conditions: compound at 100 μM. In outline: as §1
Data set [4] concerns PSA promoter in LNCaP cells. Put plainly: PSA luciferase assay in LNCaP cells. The data set is classed as cell-based, human. As to conditions: two days, relative to CMV-Renilla control. In outline: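 LNCaP cells are grown in phenol-red-free RPMI1640 with 10% charcoal-stripped FCS and seeded ~20 h before Lipofectamine transfection with 300 ng PSA(ARE)-LUC and 2 ng humanized CMV-Renilla. After 12 h, cells receive 20 nM DHT plus test compound at increasing concentrations. After 42–44 h, 5/6 of the washed, harvested cells go to a dual luciferase assay, normalised to Renilla. Values are mean ± SD of triplicates.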

Molecules are shown by their SMILES.

DOTL1, sequence (Q8TEK3 whole entry): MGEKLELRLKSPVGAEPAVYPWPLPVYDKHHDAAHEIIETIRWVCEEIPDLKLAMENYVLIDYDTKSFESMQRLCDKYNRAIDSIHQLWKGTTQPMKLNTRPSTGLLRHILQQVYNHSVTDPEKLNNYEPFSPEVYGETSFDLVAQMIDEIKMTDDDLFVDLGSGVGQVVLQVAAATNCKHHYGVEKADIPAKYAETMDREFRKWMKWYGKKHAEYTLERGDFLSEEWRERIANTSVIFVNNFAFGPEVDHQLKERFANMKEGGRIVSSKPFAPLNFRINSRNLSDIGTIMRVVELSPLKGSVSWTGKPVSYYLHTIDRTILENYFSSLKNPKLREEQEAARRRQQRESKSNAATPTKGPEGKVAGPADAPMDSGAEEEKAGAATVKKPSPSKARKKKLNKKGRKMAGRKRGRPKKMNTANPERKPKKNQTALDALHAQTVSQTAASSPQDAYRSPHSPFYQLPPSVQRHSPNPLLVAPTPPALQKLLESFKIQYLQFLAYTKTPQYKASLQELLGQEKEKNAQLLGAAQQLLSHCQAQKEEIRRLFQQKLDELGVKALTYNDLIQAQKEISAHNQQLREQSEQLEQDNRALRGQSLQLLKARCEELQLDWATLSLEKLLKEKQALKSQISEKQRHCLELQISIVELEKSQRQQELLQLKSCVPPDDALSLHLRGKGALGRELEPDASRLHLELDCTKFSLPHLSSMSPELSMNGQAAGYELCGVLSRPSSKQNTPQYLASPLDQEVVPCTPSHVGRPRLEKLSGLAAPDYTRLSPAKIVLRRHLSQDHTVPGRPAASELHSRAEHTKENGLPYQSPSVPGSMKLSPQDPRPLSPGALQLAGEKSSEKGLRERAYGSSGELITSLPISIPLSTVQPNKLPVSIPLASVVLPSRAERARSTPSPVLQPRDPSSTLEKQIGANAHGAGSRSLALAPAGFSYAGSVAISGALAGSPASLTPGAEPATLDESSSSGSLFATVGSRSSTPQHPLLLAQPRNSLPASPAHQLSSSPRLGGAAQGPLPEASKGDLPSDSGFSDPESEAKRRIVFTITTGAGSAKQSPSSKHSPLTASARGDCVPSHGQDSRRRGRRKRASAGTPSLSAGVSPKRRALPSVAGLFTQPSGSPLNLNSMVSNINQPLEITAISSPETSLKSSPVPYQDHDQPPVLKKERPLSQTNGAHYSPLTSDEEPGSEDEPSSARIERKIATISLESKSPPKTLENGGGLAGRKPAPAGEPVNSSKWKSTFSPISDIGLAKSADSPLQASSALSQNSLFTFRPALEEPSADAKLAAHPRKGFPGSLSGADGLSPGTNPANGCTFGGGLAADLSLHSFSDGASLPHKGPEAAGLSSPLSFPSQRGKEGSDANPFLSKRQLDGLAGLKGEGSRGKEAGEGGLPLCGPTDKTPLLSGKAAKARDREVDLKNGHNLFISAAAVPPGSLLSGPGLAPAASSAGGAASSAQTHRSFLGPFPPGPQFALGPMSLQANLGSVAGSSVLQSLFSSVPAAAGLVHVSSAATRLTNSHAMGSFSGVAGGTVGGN
PRMT3, sequence (O60678 whole entry, species assumed): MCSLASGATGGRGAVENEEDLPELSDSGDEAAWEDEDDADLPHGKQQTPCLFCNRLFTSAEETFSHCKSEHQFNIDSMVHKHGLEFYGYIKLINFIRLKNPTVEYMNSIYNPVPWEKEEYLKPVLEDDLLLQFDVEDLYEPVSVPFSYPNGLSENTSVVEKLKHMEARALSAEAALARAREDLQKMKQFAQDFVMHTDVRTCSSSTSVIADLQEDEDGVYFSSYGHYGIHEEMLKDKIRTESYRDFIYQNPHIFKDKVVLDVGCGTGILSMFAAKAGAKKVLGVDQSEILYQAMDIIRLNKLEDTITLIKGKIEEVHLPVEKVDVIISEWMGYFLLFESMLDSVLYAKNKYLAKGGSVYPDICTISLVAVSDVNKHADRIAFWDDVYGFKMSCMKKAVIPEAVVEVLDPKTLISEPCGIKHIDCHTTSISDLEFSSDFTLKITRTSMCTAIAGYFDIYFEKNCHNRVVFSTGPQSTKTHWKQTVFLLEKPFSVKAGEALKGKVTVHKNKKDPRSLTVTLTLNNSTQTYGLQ
PRMT5, sequence (O14744 whole entry, species assumed): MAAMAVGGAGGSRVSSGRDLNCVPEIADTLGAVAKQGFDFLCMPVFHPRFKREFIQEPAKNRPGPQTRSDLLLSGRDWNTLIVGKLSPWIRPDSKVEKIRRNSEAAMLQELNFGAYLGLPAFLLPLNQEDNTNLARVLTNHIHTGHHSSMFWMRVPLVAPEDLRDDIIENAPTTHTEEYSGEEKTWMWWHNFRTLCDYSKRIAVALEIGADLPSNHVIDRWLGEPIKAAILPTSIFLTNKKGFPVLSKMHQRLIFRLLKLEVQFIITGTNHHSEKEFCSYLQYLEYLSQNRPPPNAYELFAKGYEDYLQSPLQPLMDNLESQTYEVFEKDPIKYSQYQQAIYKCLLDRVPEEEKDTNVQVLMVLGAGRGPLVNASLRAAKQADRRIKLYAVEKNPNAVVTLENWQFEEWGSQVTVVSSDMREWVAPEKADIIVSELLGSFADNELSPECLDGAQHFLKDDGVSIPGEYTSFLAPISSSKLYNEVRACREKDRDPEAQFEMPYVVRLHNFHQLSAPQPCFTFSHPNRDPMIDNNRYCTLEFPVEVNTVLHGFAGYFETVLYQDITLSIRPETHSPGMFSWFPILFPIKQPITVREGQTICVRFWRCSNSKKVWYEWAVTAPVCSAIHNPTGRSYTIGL

As for `O=C1/C(=C/c2ccc(O)c(Br)c2)CN(Cc2ccccc2)C/C1=C\c1ccc(O)c(Br)c1` [7g, 1-benzyl-3,5-bis(3-bromo-4-hydroxybenzylidene) piperidin-4-one], at G9a, the “activity against G9a (fluorograph)” value was “No significant activity”. For the same compound, at PRMT3, the “inhibition of PRMT3 (fluorograph)” value was “able to inhibit to some extent”. Moreover, the “inhibition of CARM1 activity on various substrates (fluorograph)” value (from here on “inhibition of CARM1 activity”) against CARM1 [1] is given as “strongly inhibited”. Further, the “enzyme preference of inhibition (in words)” value at CARM1 [2] (series 7a-m, IC50 determination vs PRMT1, CARM1, SET7 (Table S1)) is listed as “preferably inhibited CARM1”. The “activity against Suv39H1 (fluorograph)” value on Suv39H1 was “No significant activity”. Moreover, the “activity against DOTL1 (fluorograph)” value at DOTL1 is given as “No significant activity”. In addition, the “activity against SET7 (fluorograph)” value on SET7 was “No significant activity”. For the same compound, the “effects on cell viability” value with LNCaP cells is “no or little effects”. In addition, in data set [3], the “inhibition of Flag-PABP1 methylation” value is listed as “able to inhibit”.
Take `Cc1ccc(CN2C/C(=C\c3ccc(O)c(Br)c3)C(=O)/C(=C/c3ccc(O)c(Br)c3)C2)cc1` [8c]: the “effect against PABP1 methylation by CARM1 (fluorograph)” value at CARM1 [2] is given as “no effect”.
As for `O=C1/C(=C/c2ccc(O)c(Br)c2)CN(Cc2cccc(Cl)c2)C/C1=C\c1ccc(O)c(Br)c1` [8e], the “activity against G9a (fluorograph)” value at G9a was “No significant activity”. Further, the “inhibition of PRMT3 (fluorograph)” value against PRMT3 is given as “able to inhibit to some extent”. Moreover, the “inhibition of CARM1 activity” value against CARM1 [1] is on record as “strongly inhibited”. Also, the “activity against Suv39H1 (fluorograph)” value at Suv39H1 is “No significant activity”. Also, the “activity against DOTL1 (fluorograph)” value at DOTL1 was “No significant activity”. The “inhibition of PRMT5 (fluorograph)” value on PRMT5 is reported as “high inhibition”. The “activity against SET7 (fluorograph)” value on SET7 was “No significant activity”. Further, the “inhibition of Flag-PABP1 methylation” value in [3] is listed as “only 7g was able to inhibit”.
As to `O=C1/C(=C/c2ccc(O)c(Br)c2)CN(CCCc2ccccc2)C/C1=C\c1ccc(O)c(Br)c1` [8k], the “effect against PABP1 methylation by CARM1 (fluorograph)” value at CARM1 [2] is “no effect”.
As for `O=C1/C(=C/c2ccc(O)c(Br)c2)CN(CC(=O)c2ccccc2)C/C1=C\c1ccc(O)c(Br)c1` [8l], the “concentration effective on PSA reporter activity” value in [4] came to 30 µM. For the same compound, the “activity against G9a (fluorograph)” value at G9a was “No significant activity”. The “inhibition of CARM1 activity” value against CARM1 [1] is reported as “strongly inhibited”. Besides, on Suv39H1, the “activity against Suv39H1 (fluorograph)” value is on record as “No significant activity”. Further, the “activity against DOTL1 (fluorograph)” value at DOTL1 was “No significant activity”. Further, the “inhibition of PRMT5 (fluorograph)” value against PRMT5 is given as “high inhibition”. The “activity against SET7 (fluorograph)” value on SET7 is “No significant activity”. For the same compound, in the data set on LNCaP cells, the “effects on cell viability” value is “no or little effects”. In data set [3], the “inhibition of Flag-PABP1 methylation” value is on record as “only 7g was able to inhibit”.
